Legend:
[1] = Intrinsic clearance in CD-1 mouse liver microsomes at 0.5 uM in presence of NADPH measured up to 30 mins by UPLC-MS/MS analysis; format: ADME, Microsome; details: 0.5 h
How it was run: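 Female CD1 mouse liver microsomes, test compound 0.5 μM; reaction started with excess NADPH (8 mg/mL in 50 mM potassium phosphate, pH 7.4). Aliquots at 0, 3, 6, 9, 15, 30 min quenched in acetonitrile, internal standard added, protein spun down; UPLC-MS/MS. Rate constant k from exponential decay of compound/internal standard peak-area ratio.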

THP-1 = assay: Cytotoxicity against human THP-1 cells incubated for 72 hrs by resazurin dye based assay; format: cell-based; details: THP-1, 72 h
[2] = Kinetic aqueous solubility of compound in phosphate buffer at pH 7.4 incubated for 1 hr; format: physicochemical; details: read-out: Kinetic_solubility
How it was run: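 10 mM DMSO stock diluted 20-fold into pH 7.4 phosphate buffered saline, equilibrated 1 h at room temperature, filtered; filtrate quantified by calibrated charged aerosol detection.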

[3] = AUC (0 to T last) in rat at 10 mg/kg; format: ADME, organism-based; parameters: dose 10 mg/kg; details: in vivo

| SMILES | intrinsic clearance [1] [mL/min/g] | other results |
| --- | --- | --- |
| COc1ccccc1-c1n[nH]c2nc(NC3CCN(c4ccc(Cl)nn4)CC3)ncc12 | 3.4 |  |
| O=C(Cc1ccc(F)cc1F)N1CCC(Nc2ncc3c(-c4ccccn4)n[nH]c3n2)CC1 | 6.7 |  |
| O=C(Cc1ccc(F)c(F)c1)N1CCC(Nc2ncc3c(C4CCOCC4)n[nH]c3n2)CC1 | 3.1 |  |
| Clc1ccc(N2CCC(Nc3ncc4c(N5CCOCC5)n[nH]c4n3)CC2)nn1 | 0.6 |  |
| COc1ccccc1-c1n[nH]c2nc(NC3CCN(C(=O)N4CCOCC4)CC3)ncc12 | 2 |  |
| COc1ccccc1-c1n[nH]c2nc(NC3CCN(C(=O)OCc4ccccc4)CC3)ncc12 | 9 |  |
| CC(C)Cc1n[nH]c2nc(NC3CCN(C(=O)Cc4ccc(Cl)cc4Cl)CC3)ncc12 | 30 |  |
| Cn1nccc1-c1n[nH]c2nc(NC3CCN(C(=O)Cc4ccc(F)cc4F)CC3)ncc12 | 3.3 |  |
| O=C(CC1CC1)N1CCC(Nc2ncc3c(C4CCOCC4)n[nH]c3n2)CC1 | 0.8 |  |
| CCS(=O)(=O)N[C@H]1CC[C@H](Nc2ncc3c(CC(C)C)n[nH]c3n2)CC1 | 27 | EC50 (THP-1): > 50.1 µM; solubility kinetic at 1 h [2]: < 1 µM |
| O=C(Cc1ccc(F)cc1F)N1CCC(Nc2ncc3c(C4CC4)n[nH]c3n2)CC1 | 5 |  |
| O=C(Cc1ccc(F)c(F)c1)N1CCC(Nc2ncc3c(N4CCOCC4)n[nH]c3n2)CC1 | 1.6 | AUC(0-t) [3]: 448 ng·h/mL |
| CCOC(=O)N1CCC(Nc2ncc3c(-c4ccccc4OC)n[nH]c3n2)CC1 | 14 |  |
| O=C(Cc1ccc(F)cc1F)N1CCC(Nc2ncc3c(-c4ccccc4)n[nH]c3n2)CC1 | 7.2 |  |
| O=C(Cc1ccc(F)cc1F)N1CCC(Nc2ncc3c(N4CCOCC4)n[nH]c3n2)CC1 | 2 |  |
| O=C(Cc1ccc(F)cc1F)N1CCC(Nc2ncc3c(CN4CCOCC4)n[nH]c3n2)CC1 | < 0.5 |  |
| O=C(Cc1ccc(F)cc1F)N1CCC(Nc2ncc3c(C4CCOCC4)n[nH]c3n2)CC1 | 0.5 |  |
| COc1ccccc1-c1n[nH]c2nc(NC3CCN(S(=O)(=O)CCC(F)(F)F)CC3)ncc12 | 14 |  |
| CC(C)Cc1n[nH]c2nc(NC3CCN(C(=O)c4ccccc4)CC3)ncc12 | 7 |  |
| CC(C)Cc1n[nH]c2nc(NC3CCN(C(=O)Cc4ccccc4)CC3)ncc12 | 18 |  |
| COc1ccccc1-c1n[nH]c2nc(NC3CCN(C(=O)Cc4ccc(F)cc4F)CC3)ncc12 | 5 |  |
| CC(C)(C)Cc1n[nH]c2nc(NC3CCN(C(=O)Cc4ccc(F)cc4F)CC3)ncc12 | 22 |  |
| COc1ncccc1-c1n[nH]c2nc(NC3CCN(C(=O)Cc4ccc(F)cc4F)CC3)ncc12 | 15 |  |
| CC(C)Cc1n[nH]c2nc(NC3CCN(C(=O)Cc4ccc(F)cc4F)CC3)ncc12 | 12 |  |
| COc1ccccc1-c1n[nH]c2nc(NC3CCN(C(=O)CC4CC4)CC3)ncc12 | 1.6 |  |
| CC(C)Cc1n[nH]c2nc(NC3CCN(S(=O)(=O)Cc4ccccc4)CC3)ncc12 | > 50 |  |
| COc1ccccc1-c1n[nH]c2nc(NC3CCN(C(=O)Cc4ccc(F)c(F)c4)CC3)ncc12 | 6.3 |  |
